Results on 6 compounds are retold here after ChEMBL document CHEMBL1144551, “Enantioselective synthesis and antiviral activity of purine and pyrimidine cyclopentenyl C-nucleosides” (Bioorg Med Chem, 2007).

One series has as its system Vaccinia virus. The series is described as follows: Antiviral activity against vaccinia virus. Format: functional, organism-based. The settings on record: Orthopoxvirus vaccinia.
Series [1] concerns Human immunodeficiency virus 1. The series is described as follows: Antiviral activity against HIV1 LA1 in human PBM cells. Format: functional, organism-based. The settings on record: Human immunodeficiency virus 1, LA1, PBMC. In short, it runs like this: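 Human peripheral blood mononuclear (PBM) cells were infected with HIV-1 strain LAI, and antiviral activity was expressed as EC50.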

A further series relates to West Nile virus. The series is described as follows: Antiviral activity against West Nile virus. Format: functional, organism-based.
The test system of a further series is Human alphaherpesvirus 3. The series is described as follows: Antiviral activity against varicella zoster virus. Format: functional, organism-based.
For a further series, the system named is Yellow fever virus. Description: Antiviral activity against yellow fever virus. Format: functional, organism-based.
A further series has as its system Human alphaherpesvirus 2. Description: Antiviral activity against herpes simplex virus 2. Format: functional, organism-based.
Another series deals with Dengue virus. Description: Antiviral activity against dengue virus. Format: functional, organism-based.
Series [2] can be described thus: Cytotoxicity against PBM cells. The settings on record: Homo sapiens, PBMC. The format is cell-based.
For series [3], the system named is Venezuelan equine encephalitis virus. Description: Antiviral activity against Venezulean equine encephalitis virus. The format is functional, organism-based.
For another series, the system named is Cowpox virus. Description: Antiviral activity against Cowpox virus. The format is functional, organism-based.
A further series has as its system Hepatitis C virus. The series is described as follows: Antiviral activity against hepatitis C virus. The format is functional, organism-based. The settings on record: Hepacivirus hominis.
The next series relates to LLC-MK2. The series is described as follows: Cytotoxicity against LLC-MK2 cells. The format is cell-based, Macaca mulatta. The settings on record: rhesus monkey.
Another series concerns Vero. Description: Cytotoxicity against Vero cells. Format: cell-based. The settings on record: Chlorocebus sabaeus.
For the next series, the system named is Human alphaherpesvirus 1. The series is described as follows: Antiviral activity against HSV1. Format: functional, organism-based.
Another series relates to Tacaribe virus. The series is described as follows: Antiviral activity against tacaribe virus. Format: functional, organism-based. The settings on record: Mammarenavirus tacaribeense.
The test system of another series is CCRF-CEM. The series is described as follows: Cytotoxicity against CEM cells. The format is cell-based. The settings on record: Homo sapiens.
The next series relates to Punta Toro virus. The series is described as follows: Antiviral activity against Punta Toro virus. Format: functional, organism-based.
The next series has as its system SARS-CoV. The series is described as follows: Antiviral activity against SARS coronavirus. The settings on record: Severe acute respiratory syndrome-related coronavirus. The format is functional, organism-based.

The source made the active and inactive calls. The calls are words filed in the database; no cut-off is given here.

As to `Nc1ncnc2c([C@@H]3C=C(CO)[C@@H](O)[C@H]3O)c[nH]c12`, the outcome (in the series on Vaccinia virus; in the series on Human alphaherpesvirus 3; with Yellow fever virus; in the series on Human alphaherpesvirus 2; with Dengue virus; in series [3]) was inactive. Besides, the outcome in the series on Hepatitis C virus, with Human alphaherpesvirus 1 and in the series on Tacaribe virus was inactive. For the same compound, the concentration giving a half-maximal response (EC50) in series [1] is 2 µM; in the series on West Nile virus it was > 100 µM; in the series on Cowpox virus, > 100 µM. For the same compound, in series [1], it took 43.2 µM to reach the 90% level (EC90). Moreover, the IC50 in the series on West Nile virus was > 100 µM; in [2], 15.6 µM; with Cowpox virus, > 100 µM; in the series on Vero it was > 100 µM; in the series on CCRF-CEM, 10.6 µM. Moreover, the Activity result with LLC-MK2 was “Not Active”.
Take `Cc1cn([C@H]2C[C@H](N=[N+]=[N-])[C@@H](CO)O2)c(=O)[nH]c1=O` [ZIDOVUDINE]: the half-maximal inhibitory concentration (IC50) in series [2] is > 100 µM.
Regarding `Nc1ncnc2c1ncn2[C@@H]1C=C(CO)[C@@H](O)[C@H]1O` [NEOPLANOCIN A], the EC50 in the series on West Nile virus is > 51 µM. In addition, in the series on Cowpox virus, the midpoint of the response, the EC50, lay at 8.4 µM and the IC50 was > 300 µM.
Turning to `O=c1[nH]cc([C@@H]2C=C(CO)[C@@H](O)[C@H]2O)c(=O)[nH]1`, the result (with Vaccinia virus; in the series on Human alphaherpesvirus 3; with Yellow fever virus; with Human alphaherpesvirus 2; in the series on Dengue virus; in [3]) was inactive. Moreover, the outcome with Hepatitis C virus, in the series with Human alphaherpesvirus 1 and with Tacaribe virus was inactive. In addition, the half-maximal effective concentration (EC50) is > 100 µM in series [1]; > 100 µM in the series on West Nile virus; 65 µM in the series on Punta Toro virus; > 100 µM in the series with Cowpox virus; 49 µM in the series with SARS-CoV. For the same compound, the EC90 in series [1] was > 100 µM. Besides, the IC50 (with West Nile virus; in the series with Punta Toro virus; in [2]; in the series on Cowpox virus; in the series with SARS-CoV; in the series on Vero) was > 100 µM throughout. The IC50 with CCRF-CEM was > 100 µM. In the series on LLC-MK2, the Activity entry is reported as “Not Active”.
For `Nc1nc(=O)c([C@@H]2C=C(CO)[C@@H](O)[C@H]2O)c[nH]1`, the result (in the series on Vaccinia virus; in the series on Human alphaherpesvirus 3; in the series on Yellow fever virus; with Human alphaherpesvirus 2; in the series on Dengue virus; in [3]) was inactive. Besides, the result with Hepatitis C virus, with Human alphaherpesvirus 1 and in the series on Tacaribe virus was inactive. Also, the EC50 was > 100 µM in series [1]; 11 µM in the series on West Nile virus; > 100 µM in the series on Punta Toro virus; > 100 µM with Cowpox virus; > 100 µM in the series with SARS-CoV. Moreover, the EC90 in series [1] was > 100 µM. For the same compound, the IC50 (with West Nile virus; in the series with Punta Toro virus; in [2]; in the series with Cowpox virus; with Vero; with CCRF-CEM) was > 100 µM each time. The Activity entry with LLC-MK2 was “Not Active”.
`Nc1nc(O)c2[nH]cc([C@@H]3C=C(CO)[C@@H](O)[C@H]3O)c2n1`: the outcome (in the series on Vaccinia virus; with Human alphaherpesvirus 3; with Yellow fever virus; with Human alphaherpesvirus 2; in the series on Dengue virus; in series [3]) was inactive. Besides, the outcome with Hepatitis C virus, with Human alphaherpesvirus 1 and with Tacaribe virus was inactive. Moreover, the 50% effective concentration (EC50) was > 100 µM in series [1]; > 100 µM with West Nile virus; 2.5 µM in the series on Punta Toro virus; > 100 µM in the series on Cowpox virus; > 100 µM with SARS-CoV. For the same compound, in series [1], the 90% effect concentration (EC90) was > 100 µM. In addition, the IC50 (with West Nile virus; with Punta Toro virus; in series [2]; in the series with Cowpox virus; in the series with Vero; with CCRF-CEM) was > 100 µM in each case. The Activity entry in the series with LLC-MK2 is given as “Not Active”.
